The source made the active and inactive calls.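 The calls were made as follows, unless noted: active = NADPH fluorescence slope more negative than the mean of all samples by about 3 SD, 99.7% confidence; inactive = the rest.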
What was measured:
[1] = inhibitors of TNFa-induced NFkB p65 translocation, primary screen, imaging, HUVEC, MLSMR starter and 10KST1 sets (AID 438;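 active = inhibition above 20% together with a positive visual image hit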;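 also: compound added about 3h40 before a 20 min TNFalpha stimulation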;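 as to inhibition: signal is the nuclear over cytoplasmic p65 intensity ratio per well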); conditions: HUVEC TNFa-induced p65 nuclear translocation; cell count: measured here: nuclei count (cytotoxicity indicator), at 2.08 µM; inhibition: at 2 µM, stronger effect = higher value, 0% TNFa-plus-vehicle, 100% no-TNFa wells
[2] = reduction of polyQ htt aggregates in cells – imaging, exon1htt(103Q)mCFP cells, high-content imaging, primary screen (AID 483;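 active = visual image review flags a hit and inhibition of aggregation exceeds 20%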;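 also: compound exposure lasted 3 days before fixation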;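 as to nuclei count: percent of the per-plate median nuclei count of sample wells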); conditions: exon1htt(103Q)mCFP cell line, aggregate imaging, at 2 µM; inhibition of aggregation: stronger effect = higher value; nuclei count: measured here: cell count, toxicity
[3] = endothelial E-selectin expression blockers – imaging, HUVEC, immunofluorescence, MLSMR starter and 10KST1 sets, primary screen (AID 487;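 active = visually confirmed hit in the image check and inhibition above 20%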;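 as to inhibition: signal is fraction of cell area covered by stained E-selectin grains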;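 as to nuclei count: 100% = median nuclei count of all wells on the same plate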); conditions: HUVEC TNFalpha-induced E-selectin immunofluorescence imaging, at 2 µM; inhibition: stronger effect = higher value; nuclei count: measured here: cell number, toxicity
[4] = target: Voltage-gated potassium channel subunit beta-2 (Rattus norvegicus) (UniProt P62483); experiment: inhibitors of rat Kvbeta2 reductase activity – biochemical, NADPH fluorescence, primary screen (AID 622;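 active = fluorescence slope higher than the sample average by over 3 SD, cut at about -0.22 in these data, passing the limit was not always enough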;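 also: slope of raw intensity against log time taken from 70 to 1610 s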); conditions: recombinant KvBeta, 4-cyanobenzaldehyde reduction, at 10 µM, stronger effect = higher value
Voltage-gated potassium channel subunit beta-2 (Rattus norvegicus), sequence (P62483 whole entry, looked up): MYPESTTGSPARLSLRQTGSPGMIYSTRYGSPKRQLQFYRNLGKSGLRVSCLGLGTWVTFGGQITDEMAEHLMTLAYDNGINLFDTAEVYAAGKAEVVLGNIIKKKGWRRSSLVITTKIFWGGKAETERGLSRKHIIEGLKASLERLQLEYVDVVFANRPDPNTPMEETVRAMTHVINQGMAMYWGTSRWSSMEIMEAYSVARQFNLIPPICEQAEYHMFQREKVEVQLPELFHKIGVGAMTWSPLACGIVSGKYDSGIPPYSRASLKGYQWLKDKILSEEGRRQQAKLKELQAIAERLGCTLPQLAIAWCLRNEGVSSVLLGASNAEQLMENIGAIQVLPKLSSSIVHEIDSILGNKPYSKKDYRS

[5] = target: Voltage-gated potassium channel subunit beta-2 (Rattus norvegicus) (UniProt P62483); experiment: enhancers of rat Kvbeta2 NADPH turnover – biochemical, NADPH fluorescence, primary screen (AID 623); conditions: Recombinant KvBeta, NADPH fluorescence decrease slope, 10 min; at 10 µM; stronger effect = lower value;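 also: fluorescence intensity change per second fitted from 20 to 320 s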
[6] = target: Muscarinic acetylcholine receptor M4 (Homo sapiens) (UniProt P08173); experiment: M4-linked GIRK flux change, two-sided – cell-based, HEK293 M4/GIRK, thallium flux, BTC-AM, M4 allosteric agonist project, primary screen (AID 625;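 active = fluorescence slope after compound addition differing from the mean of all tested samples at 99.7% confidence, mostly higher but some lower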;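 also: thallium influx through GIRK channels coupled to M4 in HEK293 cells with BTC-AM dye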); conditions: at 10 µM, actives lie on both sides
Muscarinic acetylcholine receptor M4 (Homo sapiens), sequence (P08173 whole entry, looked up): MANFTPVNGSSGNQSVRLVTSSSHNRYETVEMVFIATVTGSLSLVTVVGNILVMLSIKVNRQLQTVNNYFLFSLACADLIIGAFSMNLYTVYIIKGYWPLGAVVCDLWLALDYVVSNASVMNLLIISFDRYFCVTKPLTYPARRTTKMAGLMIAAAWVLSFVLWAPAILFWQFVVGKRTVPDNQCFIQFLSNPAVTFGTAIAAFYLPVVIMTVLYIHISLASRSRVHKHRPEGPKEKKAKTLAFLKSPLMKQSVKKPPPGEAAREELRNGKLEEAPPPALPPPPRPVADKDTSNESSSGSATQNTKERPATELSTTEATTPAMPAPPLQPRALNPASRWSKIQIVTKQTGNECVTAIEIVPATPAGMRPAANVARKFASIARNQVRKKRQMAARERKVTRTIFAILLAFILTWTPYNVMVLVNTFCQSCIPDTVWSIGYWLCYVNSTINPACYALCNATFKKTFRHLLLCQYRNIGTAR
Method in brief: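 Material: HEK293 cells with M4 receptor and GIRK channels; Times: cells overnight at 37 °C, BTC-AM loading 1 h, reads 2 min total; Technique: kinetic BTC-AM fluorescence sampled at 1 Hz, 10 s pre-addition baseline; Read-out basis: slope over 15–24 s of trace normalized to starting intensity; Controls: carbachol positive, DMSO negative.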

[7] = blockers of RIG-like receptor reporter activation – cell-based, Sendai virus stimulus, luciferase, 10K MLSCN set, TLR/RLR signaling modifier project, primary screen (AID 602276;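 active = inhibition at or above 50% at 10 µM; inactive = inhibition below 50%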;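 also: firefly luciferase from ISG56 promoter only with Renilla not read in this screen; 0% = Sendai virus plus DMSO and 100% = medium plus DMSO without virus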); conditions: HEK293 RL24 IRF3 luciferase reporter, at 10 µM, stronger effect = higher value
[8] = TLR3 IRF3 reporter activation blockers – cell-based, poly I:C stimulus, luciferase, 10K MLSCN set, primary screen (AID 602277;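 active = inhibition of the reporter signal at or above 50%; inactive = inhibition below 50%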); conditions: HEK293-TLR3 RL24 IRF3 luciferase reporter, at 10 µM, stronger effect = higher value

Compound | cell count [1] | inhibition [1] | inhibition of aggregation [2] | nuclei count [2] [%] | inhibition [3] | nuclei count [3] [%] | fluorescence slope [4] | NADPH fluorescence slope [5] | fluorescence slope [6] | inhibition [7] | inhibition [8]
NC1=NC(c2ccc(Br)cc2)n2c(nc3ccccc32)N1 (centres undefined) | 779 | 4.8% (inactive) | -6.6% (inactive) | 105 | -44.9% (inactive) | 106 | -0.556 (inactive) | -1.5e-06 (inactive) | 0.00498 (inactive) | 17.6% (inactive) | 25% (inactive)
CC1(C)CC(=O)C=C(Nc2ccc(F)cc2)C1 | 454 | 10.9% (inactive) | 3.9% (inactive) | 99.5 | -20% (inactive) | 109 | -0.607 (inactive) | 3.1e-05 (inactive) | 0.00469 (inactive) | -2.98% (inactive) | 13.6% (inactive)
C=C(c1cccc2ccccc12)P(=O)(O)O | 429 | 11.9% (inactive) | 18.4% (inactive) | 92.8 | 18.6% (inactive) | 99.8 | -0.493 (inactive) | -0.000279 (inactive) | 0.00428 (inactive) | 17.7% (inactive) | 22.1% (inactive)
CC(OC1=CC(=O)CCC1)C(=O)c1ccccc1 (centres undefined) | 370 | 10.4% (inactive) | 36.6% (active) | 64.2 | 24.1% (inactive) | 72.3 | -0.569 (inactive) | 1.9e-05 (inactive) | 0.00642 (inactive) | 14.1% (inactive) | 18.3% (inactive)
CCCCn1c(CN2CCN(c3cccc(Cl)c3)CC2)nc2c1c(=O)n(C)c(=O)n2C | 581 | 3.4% (inactive) | 10.6% (inactive) | 100 | -3.3% (inactive) | 103 | -0.597 (inactive) | -6.6e-05 (inactive) | 0.00321 (inactive) | 14.4% (inactive) | -1.69% (inactive)
O=C(O)COc1ccc(Oc2ccccc2)cc1 | 357 | 0.5% (inactive) | 0.7% (inactive) | 103 | -8.6% (inactive) | 112 | -0.567 (inactive) | 1.9e-05 (inactive) | 0.00744 (inactive) | 3.08% (inactive) | 9.93% (inactive)
CCC1(CC)NC(=O)NC1=O | 665 | 2.2% (inactive) | -5.3% (inactive) | 89.9 | 12.8% (inactive) | 106 | -0.588 (inactive) | -8.1e-05 (inactive) | 0.00419 (inactive) | 16.7% (inactive) | 8.56% (inactive)
COC(=O)COc1ccc(C(=O)OC)cc1 | 384 | 5% (inactive) | 9.9% (inactive) | 100 | -33.2% (inactive) | 102 | -0.456 (inactive) | 1.1e-05 (inactive) | 0.00492 (inactive) | 6.44% (inactive) | 10.8% (inactive)
COC(=O)c1[nH]c2cc(OC)ccc2c1NC(=O)CN1CCOCC1 | 346 | 1.4% (inactive) | -17.1% (inactive) | 105 | -117% (inactive) | 117 | -0.535 (inactive) | -1.7e-05 (inactive) | 0.00517 (inactive) | 13.1% (inactive) | 7.58% (inactive)
C=CCn1cc(C(=O)NCCOC)c(=O)c2cc(S(=O)(=O)N(CC)CC)ccc21 | 580 | -15.8% (inactive) | 7.1% (inactive) | 81.2 | -11.3% (inactive) | 115 | -0.607 (inactive) | 1.4e-05 (inactive) | 0.00635 (inactive) | 7.34% (inactive) | 17.4% (inactive)
COc1cccc(Nc2nc(=O)[nH]nc2C)c1 | 372 | -0.7% (inactive) | -14.2% (inactive) | 106 | -23.9% (inactive) | 103 | -0.572 (inactive) | -4.1e-05 (inactive) | 0.00575 (inactive) | 16.9% (inactive) | 22.7% (inactive)
COCC(=O)N(Cc1ccccc1)c1ccccn1 | 354 | 4.9% (inactive) | 1.6% (inactive) | 94.8 | -58.3% (inactive) | 153 | -0.599 (inactive) | -4.6e-05 (inactive) | 0.00609 (inactive) | 11.8% (inactive) | 14.7% (inactive)
COc1ccc(S(=O)(=O)N(C)c2ccc(C(=O)N3CCOCC3)cc2)cc1 | 321 | -2.9% (inactive) | -6.7% (inactive) | 105 | -106% (inactive) | 129 | -0.515 (inactive) | -0.000149 (inactive) | 0.00412 (inactive) | 14.9% (inactive) | 16.7% (inactive)
COc1ccc2nc(NC(=O)CSc3nnc(-c4ccoc4C)n3C)sc2c1 | 392 | 9.9% (inactive) | -2.4% (inactive) | 97.8 | -28.8% (inactive) | 104 | -0.563 (inactive) | -2.5e-05 (inactive) | 0.00441 (inactive) | -11.5% (inactive) | -48.5% (inactive)
